# Measurements: ChEMBL document CHEMBL2086222, “Bioassay-guided isolation of prenylated xanthones and polycyclic acylphloroglucinols from the leaves of Garcinia nujiangensis” (J Nat Prod, 2012)
# Activity calls are given as the source filed them. No cut-off for these calls is given here.
# Assays:
# U-87MG ATCC = experiment: Cytotoxicity against human U87 cells assessed as reduction in cell viability at 5 to 40 uM after 72 hrs by MTT assay; type: functional, cell-based
# How it was run: (§1)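 Cells in RPMI 1640, DMEM or DMEM/F12 with 10% FBS, 37 °C, 5% CO2. Plated at 5 × 10^3 cells/well and attached overnight. Exposed 72 h to 5, 10, 20 or 40 μM from DMSO stocks diluted in medium. MTT (5 mg/mL stock in PBS) added for 4 h at 37 °C, formazan dissolved in DMSO, A490 read. Untreated cells taken as 100%.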
# BXPC-3 [1] = experiment: Cytotoxicity against human BxPC3 cells assessed as reduction in cell viability at 5 to 40 uM after 72 hrs by MTT assay; type: functional, cell-based; how it was run: as §1
# NCI-H2126 [2] = experiment: Cytotoxicity against human NCI-H2126 cells assessed as reduction in cell viability at 5 to 40 uM after 72 hrs by MTT assay; type: functional, cell-based; how it was run: as §1
# PANC-1 [3] = experiment: Cytotoxicity against human PANC1 cells assessed as reduction in cell viability at 5 to 40 uM after 72 hrs by MTT assay; type: functional, cell-based; how it was run: as §1
# A549 [4] = experiment: Cytotoxicity against human A549 cells assessed as reduction in cell viability at 5 to 40 uM after 72 hrs by MTT assay; type: functional, cell-based; how it was run: as §1
# MCF7 = experiment: Cytotoxicity against human MCF7 cells assessed as reduction in cell viability at 5 to 40 uM after 72 hrs by MTT assay; type: functional, cell-based; how it was run: as §1
# MDA-MB-231 = experiment: Cytotoxicity against human MDA-MB-231 cells assessed as reduction in cell viability at 5 to 40 uM after 72 hrs by MTT assay; type: functional, cell-based; how it was run: as §1
# SMMC-7721 [5] = experiment: Cytotoxicity against human SMMC7721 cells assessed as reduction in cell viability at 5 to 40 uM after 72 hrs by MTT assay; type: functional, cell-based; how it was run: as §1
# HepG2 = experiment: Cytotoxicity against human HepG2 cells assessed as reduction in cell viability at 5 to 40 uM after 72 hrs by MTT assay; type: functional, cell-based; how it was run: as §1
# AGS [6] = experiment: Cytotoxicity against human AGS cells assessed as reduction in cell viability at 5 to 40 uM after 72 hrs by MTT assay; type: functional, cell-based; how it was run: as §1
# [7] = Cytotoxicity against human MIHA cells assessed as reduction in cell viability at 5 to 40 uM after 72 hrs by MTT assay; type: cell-based; how it was run: as §1
# A-375 [8] = experiment: Cytotoxicity against human A375 cells assessed as reduction in cell viability at 5 to 40 uM after 72 hrs by MTT assay; type: functional, cell-based; how it was run: as §1
# AGS [9] = experiment: Cytotoxicity against human AGS cells assessed as reduction in cell viability after 72 hrs by MTT assay; type: functional, cell-based; how it was run: as §1
# BXPC-3 [10] = experiment: Cytotoxicity against human BxPC3 cells assessed as reduction in cell viability after 72 hrs by MTT assay; type: functional, cell-based; settings: BXPC-3, 72 h; how it was run: as §1
# NCI-H2126 [11] = experiment: Cytotoxicity against human NCI-H2126 cells assessed as reduction in cell viability after 72 hrs by MTT assay; type: functional, cell-based; settings: NCI-H2126, 72 h; how it was run: as §1
# PANC-1 [12] = experiment: Cytotoxicity against human PANC1 cells assessed as reduction in cell viability after 72 hrs by MTT assay; type: functional, cell-based; settings: PANC-1, 72 h; how it was run: as §1
# SMMC-7721 [13] = experiment: Cytotoxicity against human SMMC7721 cells assessed as reduction in cell viability after 72 hrs by MTT assay; type: functional, cell-based; settings: SMMC-7721, 72 h; how it was run: as §1
# A549 [14] = experiment: Cytotoxicity against human A549 cells assessed as reduction in cell viability after 72 hrs by MTT assay; type: functional, cell-based; settings: A549, 72 h
# How it was run: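 Human lung line cultured in RPMI 1640, DMEM or DMEM/F12 with 10% FBS at 37 °C, 5% CO2. 5 × 10^3 cells/well plated and left to attach overnight. Compound taken from DMSO stock, diluted in medium, tested at 5, 10, 20 and 40 μM for 72 h. MTT (5 mg/mL stock) added for 4 h at 37 °C. Formazan dissolved in DMSO, absorbance read at 490 nm. Untreated cells set as 100%.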
# A-375 [15] = experiment: Cytotoxicity against human A375 cells assessed as reduction in cell viability after 72 hrs by MTT assay; type: functional, cell-based; settings: A-375, 72 h; how it was run: as §1
SMILES,Activity (U-87MG ATCC),Activity (BXPC-3 [1]),Activity (NCI-H2126 [2]),Activity (PANC-1 [3]),Activity (A549 [4]),Activity (MCF7),Activity (MDA-MB-231),Activity (SMMC-7721 [5]),Activity (HepG2),Activity (AGS [6]),Activity [7],Activity (A-375 [8]),IC50 (AGS [9]) [nM],IC50 (BXPC-3 [10]) [nM],IC50 (NCI-H2126 [11]) [nM],IC50 (PANC-1 [12]) [nM],IC50 (SMMC-7721 [13]) [nM],IC50 (A549 [14]) [nM],IC50 (A-375 [15]) [nM]
C=C(C)CC[C@@H]1C[C@]23C[C@H](CC=C(C)C)C(C)(C)[C@](CC=C(C)C)(C(=O)C(C(=O)c4ccc(O)c(O)c4)=C2OC1(C)C)C3=O [CYCLOXANTHOCHYMOL],Active,Active,Active,Active,Active,Active,Active,Active,Active,Active,Non-toxic,Active,–,–,–,–,–,–,–
C=C(C)CCC(C[C@]12C[C@@H]3[C@H](C=C(C)C)[C@](C(=O)c4ccc(O)c(O)c4)(C1=O)C(=O)[C@](CC=C(C)C)(C2=O)C3(C)C)C(=C)C (stereo partly specified),Active,Active,Active,Active,Active,Active,Active,Active,Active,Active,Non-toxic,Active,–,–,–,–,–,–,–
C=C(C)[C@@H]1C[C@]23C[C@H](CC=C(C)C)C(C)(C)[C@](CC=C(C)C)(C(=O)C(C(=O)c4ccc(O)c(O)c4)=C2O[C@H]1C=C(C)C)C3=O [GARCINIALIPTONE B],Active,Active,Active,Active,Active,Active,Active,Active,Active,Active,Non-toxic,Active,–,–,–,–,–,–,–
CC(=O)O[C@H]1C(=O)[C@@]2(C)[C@H]([C@H](OC(=O)c3ccccc3)[C@]3(O)C[C@H](OC(=O)[C@H](O)[C@@H](NC(=O)c4ccccc4)c4ccccc4)C(C)=C1C3(C)C)[C@]1(OC(C)=O)CO[C@@H]1C[C@@H]2O [PACLITAXEL],–,–,–,–,–,–,–,–,–,–,–,–,1600,90,2500,260,150,720,9.2
COc1cc2c(=O)c3c(O)c(CC=C(C)C)c(O)c(CC=C(C)C)c3oc2c(O)c1O [XANTHONE V2A],Active,Active,Active,Active,Active,Active,Active,Active,Active,Active,Non-toxic,Active,–,–,–,–,–,–,–
CC1(C)C=Cc2c(cc(O)c3c(=O)c4ccc(O)c(O)c4oc23)O1 [ISOJACAREUBIN],–,–,–,–,–,–,–,–,–,–,Non-toxic,–,–,–,–,–,–,–,–
O=c1c(O)c(-c2ccc(O)cc2)oc2cc(O)cc(O)c12 [KAEMPFEROL],Active,Active,Active,Active,Active,Active,Active,Active,Active,Active,Non-toxic,Active,–,–,–,–,–,–,–
C=C(C)CCC(C[C@@]12C[C@@H](CC=C(C)C)C(C)(C)[C@@](CC=C(C)C)(C(=O)c3c1oc1cc(O)c(O)cc1c3=O)C2=O)C(=C)C (relative stereo),Active,Active,Active,Active,Active,Active,Active,Active,Active,Active,Non-toxic,Active,–,–,–,–,–,–,–
C=C(C)[C@@H](CC=C(C)C)C[C@@]12C[C@H](CC=C(C)C)C(C)(C)[C@@](CC=C(C)C)(C(=O)C(C(=O)c3ccc(O)c(O)c3)=C1O)C2=O,Active,Active,Active,Active,Active,Active,Active,Active,Active,Active,Non-toxic,Active,–,–,–,–,–,–,–
C=C(C)CCC(C[C@@]12C[C@H](CC=C(C)C)C(C)(C)[C@@](CC=C(C)C)(C1=O)c1oc3cc(O)c(O)cc3c(=O)c1C2=O)C(=C)C (relative stereo),Active,Active,Active,Active,Active,Active,Active,Active,Active,Active,Non-toxic,Active,–,–,–,–,–,–,–
C=C(C)CC[C@H]1C[C@@]23C[C@@H](CC=C(C)C)C(C)(C)[C@@](CC=C(C)C)(C(=O)C(C(=O)c4ccc(O)c(O)c4)=C2OC1(C)C)C3=O,Active,Active,Active,Active,Active,Active,Active,Active,Active,Active,Non-toxic,Active,–,–,–,–,–,–,–
COc1c(O)c(O)c2c(=O)c3c(CC=C(C)C)c(CC=C(C)C)c(O)c(O)c3oc2c1CC=C(C)C [NUJIANGEXANTHONE A],Active,Active,Active,Active,Active,Active,Active,Active,Active,Active,Non-toxic,Active,–,–,–,–,–,–,–
COc1c(OC)c(O)c2c(=O)c3c(CC=C(C)C)c(CC=C(C)C)c(O)c(O)c3oc2c1CC=C(C)C [NUJIANGEXANTHONE B],Active,Active,Active,Active,Active,Active,Active,Active,Active,Active,Non-toxic,Active,–,–,–,–,–,–,–
C=C(C)CCC(C[C@]12C[C@H](CC=C(C)C)C(C)(C)[C@@]3(C[C@@H](C(C)(C)O)OC3=C(C(=O)c3ccc(O)c(O)c3)C1=O)C2=O)C(=C)C (relative stereo),Active,Active,Active,Active,Active,Active,Active,Active,Active,Active,Non-toxic,Active,–,–,–,–,–,–,–
CC(C)=CC[C@H]1C[C@@]23C[C@@H](CC=C(C)C)C(C)(C)[C@@](CC=C(C)C)(C(=O)C(C(=O)c4ccc(O)c(O)c4)=C2OC1(C)C)C3=O [CAMBOGIN],Active,Active,Active,Active,Active,Active,Active,Active,Active,Active,Non-toxic,Active,–,–,–,–,–,–,–
CC(C)=CC[C@H]1C[C@@]23C[C@H](CC=C(C)C)C(C)(C)[C@@](CC=C(C)C)(C(=O)C(C(=O)c4ccc(O)c(O)c4)=C2OC1(C)C)C3=O,Active,Active,Active,Active,Active,Active,Active,Active,Active,Active,Non-toxic,Active,–,–,–,–,–,–,–
